Data on three molecules can be found in ChEMBL document CHEMBL5385974, “A novel BODIPY-based theranostic agent for in vivo fluorescence imaging of cerebral Aβ and ameliorating Aβ-associated disorders in Alzheimer's disease transgenic mice” (RSC Med Chem, 2024).

Active and inactive are the calls of the source. The calls are words filed in the database; no cut-off is given here.

Series [1] has as its target T1, Amyloid-beta precursor protein (Homo sapiens, UniProt P05067). Briefly: Binding affinity to Amyloid beta (1 to 42) aggregates (unknown origin). In outline:
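Fluorescence titration in which P14 (0–200 nM, in EtOH) was incubated with 5 μM Aβ42 aggregates for 30 min at room temperature. Read in a quartz cuvette at Ex 589 nm, Em 620 nm. Kd was obtained by nonlinear regression, one-site binding. n = 3; mean ± SD.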

Series [2] has as its target T1, Amyloid-beta precursor protein. Description: Binding affinity to Amyloid beta (1 to 42) aggregates (unknown origin) assessed as fluorescent intensities measured after 30 mins by fluorescence spectrometry. In outline: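 P14 (320 nM final, in EtOH) incubated 30 min at room temperature with 0, 2, 4, 6 or 8 μM Aβ42 aggregates. Aggregates were made by shaking 50 μM Aβ42 in 10 mM PBS pH 7.4 at 100 rpm, 37 °C, 24 h. Emission spectra recorded at 600–800 nm with excitation at 589 nm.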

The species entered for series [3] is Mus musculus. Description: Antialzheimer activity in 12 month old APP/PS1 transgenic cognitive impairment mouse model assessed as shortening of latencies to reaching platform treated continuously and measured after 3 months by water maze test. In kind it is functional, organism-based. In outline:
(§1)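 APP/PS1 mice and wild-type littermates given oral 10 mg kg-1 (PEG400:HS15:0.9% saline = 25:15:60) or vehicle from 9 to 12 months. Tested in an 80 × 50 cm passage water maze with one correct path. Training was 1-min free swims, with guidance to the platform on failure. After 4 trainings, wrong-path errors and latency to the platform were recorded. n = 6-10.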

Series [4] concerns Cortical neurone. Briefly: Neuroprotective effect against Amyloid-beta induced Sprague-Dawley rat primary cortical neurons assessed as cell viability after 9 days of pretreatment with Amyloid-beta followed by incubated with 1 uM compound for 24 hrs by MTT assay. The series is classed as functional, cell-based. The note with it: time 9.0 day. The procedure, abridged: (§2)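 Primary cortical neurons from newborn SD rat pups, cultured in neurobasal/B27 at 37 °C and used at day 9. Cells were exposed for 24 h to Aβ42 (1 μM final) premixed with compound at 0, 0.1, 0.25, 0.5, 1 or 5 μM final. MTT was then added for 4 h, formazan dissolved in DMSO and absorbance read at 490 nm. n = 3; mean ± SD.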

Series [5] relates to Cortical neurone. Description: Cytotoxicity against Sprague-Dawley rat primary cortical neurons assessed as cell viability at 0.1 to 5 uM measured after 24 hrs by MTT assay. The series is classed as toxicity, cell-based. The note with it: dose 0.1-5 µM.
The subject of series [6] is Mus musculus. Description: Anti-alzheimer activity against 5 month old 5 x FAD mouse assessed as average radiation efficiency at 30 mg/kg, po treated for 1 month. In kind it is functional. The note with it: time 1 months, 730 h. In outline:
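5×FAD and wild-type mice imaged by IVIS after a single intravenous injection of 2.0 mg kg-1. Imaging was done at 5 months, and again at 6 months after one month of oral treatment (30 mg kg-1) or vehicle. Ex 570 nm, Em 640 nm. Read-out is average radiation efficiency. n = 3 at 5 months, n = 4 at 6 months; mean ± SD.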

For series [7], the species on record is Mus musculus. Briefly: Anti-alzheimer activity against 12 month old APP/PS1 transgenic mouse model assessed as decrease in amyloid beta plaques in brain hippocampus region treated continuously and measured after 3 months by ThS staining based immunofluorescence assay relative to control. The series is classed as functional, organism-based. The procedure, abridged: (§3)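 APP/PS1 mice dosed orally from 9 months of age for three months with 10 mg kg-1 in PEG400:HS15:0.9% saline = 25:15:60, or with vehicle alone. Wild-type mice were treated in parallel. ThS-stained plaques were counted by confocal imaging of hippocampus and cortex sections at 12 months. n = 3.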

Series [8] concerns Brain. Briefly: In vivo binding affinity Amyloid beta deposits in wild type mouse brain by fluorescence staining assay. The series is classed as functional, organism-based. In outline: (§4)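 Frozen brain sections from perfused 12-month male APP/PS1 mice or wild-type mice. Sections were stained with ThS (10 mg mL-1), washed 3 times with 50% ethanol, then incubated with 100 μM compound for 20 min at room temperature. Confocal imaging: compound Ex 638/Em 650–700 nm, ThS Ex 488/Em 500–550 nm. n = 3.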

Series [9] relates to Cortical neurone. Briefly: Neuroprotective effect against Amyloid-beta induced Sprague-Dawley rat primary cortical neurons assessed as cell viability after 9 days of pretreatment with Amyloid-beta followed by incubated with 5 uM compound for 24 hrs by MTT assay. The note with it: time 9.0 day. In kind it is functional, cell-based. The procedure, abridged: as §2
The subject of series [10] is Hippocampus. Briefly: In vivo binding affinity Amyloid beta deposits in APPswe/PSEN1dE9, APP/PS1 double transgenic mouse hippocampus assessed as red fluorescent spot. In kind it is functional, organism-based. The procedure, abridged:
as §4

The test system of series [11] is Cerebral cortex. Description: In vivo binding affinity Amyloid beta deposits in APPswe/PSEN1dE9, APP/PS1 double transgenic mouse cerebral cortex assessed as red fluorescent spot. In kind it is functional, organism-based. In outline:
as §4

Series [12] is filed under the species Mus musculus. Description: Anti-alzheimer activity against 12 month old APP/PS1 transgenic mouse model assessed as decrease in amyloid beta plaques in brain cortex region treated continuously and measured after 3 months by ThS staining based immunofluorescence assay relative to control. In kind it is functional, organism-based. In outline: as §3
Series [13] is filed under the species Mus musculus. Briefly: Antialzheimer activity in 12 month old APP/PS1 transgenic cognitive impairment mouse model assessed as reduction in error time in passage water maze treated continuously and measured after 3 months by passage water maze test. In kind it is functional, organism-based. In outline: as §1
Series [14] deals with Cortical neurone. Briefly: Neuroprotective effect against Amyloid-beta induced Sprague-Dawley rat primary cortical neurons assessed as reversal of Amyloid beta-induced loss of MAP2/DAPI fluorescence signal at 1 uM by immunofluorescence staining based assay. In kind it is functional, cell-based. In outline:
(§5)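 Primary rat cortical neurons exposed to Aβ42 with or without compound. Cells were fixed in 4% PFA and blocked with 3% BSA/0.01% Triton X-100 for 1 h. Staining was anti-MAP2 (1:200) overnight at 4 °C, then Alexa Fluor 488 secondary (1:500) for 1 h, with DAPI nuclear counterstain. MAP2 fluorescence was quantified. n = 3.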

Series [15] deals with Mus musculus. Briefly: In vivo binding affinity Amyloid beta deposits in APP/PS1 transgenic mouse assessed as Increase in fluorescence intensity at 2 mg/kg, iv measured after 5 mins by IVIS Spectrum imaging based assay relative to wild type. In kind it is functional, organism-based. The procedure, abridged:
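APP/PS1 and wild-type mice, 12 months old, heads shaved and anaesthetized with 1.5% isoflurane. Injected intravenously with 2 mg kg-1 in DMSO:Cremophor EL:0.9% saline = 5:10:85. Brain fluorescence was acquired sequentially by IVIS, with circular ROI analysis at 5 min. Ex 570 nm, Em Cy5.5. n = 3.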

Series [16] concerns the target T1, Amyloid-beta precursor protein. Description: Inhibition of amyloid beta 42 (unknown origin) aggregation assessed as reduction in amyloid fibrils density at 50 uM measured after 24 hrs incubation by transmission electron microscopy (TEM). In outline:
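Aβ42 (50 μM in water) mixed 1:1 with water or 100 μM compound, then shaken at 100 rpm, 37 °C, 24 h. Samples were adsorbed on carbon-coated copper grids, negatively stained with 7.5% uranium formate and imaged by TEM at 120 kV.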

The target is the same in series [17]. Briefly: Inhibition of amyloid beta 42 (unknown origin) aggregation assessed as fluorescence intensity at 0.1 equivalents measured for 24 hrs by ThT fluorescence assay. In outline:
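Aβ42 monomer (50 μM) incubated 24 h at 37 °C with or without compound. ThT was then added from a 15 mM solution in 50 mM glycine-NaOH, and fluorescence read at Ex 425/Em 490 nm. n = 4; mean ± SD.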

Series [18] can be described thus: Solubility of the compound in water. In kind it is physicochemical. The note with it: buffer.
The species entered for series [19] is Mus musculus. Briefly: Anti-alzheimer activity against transgenic mouse model assessed as decrease in amyloid beta plaques in brain hippocampus region treated continuously and measured after 3 months by ThS staining based immunofluorescence assay relative to control.
Series [20] has as its system Cortical neurone. Briefly: Neuroprotective effect against Amyloid-beta induced Sprague-Dawley rat primary cortical neurons assessed as reversal of Amyloid beta-induced loss of MAP2 fluorescence signal at 1 uM by immunofluorescence staining based assay. The series is classed as functional, cell-based. In outline:
as §5

T1 sequence (P05067 whole entry): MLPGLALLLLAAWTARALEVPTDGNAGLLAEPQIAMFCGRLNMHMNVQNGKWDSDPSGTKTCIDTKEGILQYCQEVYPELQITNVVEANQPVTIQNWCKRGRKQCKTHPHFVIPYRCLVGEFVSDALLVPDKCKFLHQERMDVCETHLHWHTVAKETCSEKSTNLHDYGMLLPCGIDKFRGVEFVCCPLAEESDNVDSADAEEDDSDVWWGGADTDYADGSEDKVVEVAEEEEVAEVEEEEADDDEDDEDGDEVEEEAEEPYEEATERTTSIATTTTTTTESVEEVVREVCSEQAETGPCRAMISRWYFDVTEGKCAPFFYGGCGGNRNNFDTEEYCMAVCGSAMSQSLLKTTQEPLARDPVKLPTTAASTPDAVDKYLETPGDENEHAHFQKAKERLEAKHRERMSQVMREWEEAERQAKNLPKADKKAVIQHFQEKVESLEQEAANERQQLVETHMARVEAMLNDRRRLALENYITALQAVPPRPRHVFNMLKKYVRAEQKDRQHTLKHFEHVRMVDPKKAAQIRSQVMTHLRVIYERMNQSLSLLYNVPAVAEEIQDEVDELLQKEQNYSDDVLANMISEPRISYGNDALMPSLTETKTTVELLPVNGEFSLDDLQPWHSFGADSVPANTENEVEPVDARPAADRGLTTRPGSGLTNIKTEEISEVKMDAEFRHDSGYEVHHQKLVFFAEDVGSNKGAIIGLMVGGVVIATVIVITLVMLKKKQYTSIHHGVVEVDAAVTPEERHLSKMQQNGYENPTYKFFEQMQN

On to `Cc1cc(/C=C/c2ccc(N(C)C)s2)n2c1C=C1C=CC=[N+]1[B-]2(F)F`, for which, in series [1], the affinity, expressed as Kd, was 55 nM.

Consider `CC1=CC(C)=[N+]2C1=C(CCCO)c1c(C)cc(/C=C/c3cnc(N(C)C)s3)n1[B-]2(F)F`, for which the Kd in series [2] turned out to be 78.1 nM. Moreover, the result in [3], in series [4], in series [7], in series [9], in series [10] and in series [11] was Active. Besides, the outcome in [12], in [13], in series [14], in series [15], in [19] and in series [20] was Active. Also, the Activity entry is on record as “Non-Toxic” in [5] and 5.2 10^8(p/s/cm^2/sr)/(uW/cm^2) in series [6]. Further, the outcome in series [8] was inactive. The inhibition entry in series [16] was “Active”. Further, the inhibition result in [17] is “Dose-Dependent Effect”. Also, the solubility result in series [18] is on record as “Soluble”.

Turning to `CC1=CC(C)=[N+]2C1=C(CCCN1CCNc3ccccc31)c1c(C)cc(/C=C/c3ccc(N(C)C)s3)n1[B-]2(F)F`, in series [2], the equilibrium dissociation constant (Kd) stood at 27 nM.
